SMILES strings stand for the structures. Calls of active or inactive are those of the source. No cut-off for these calls is given here.

The target of experiment [1] is T1, Glucocorticoid receptor (Homo sapiens, UniProt P04150).
T1 sequence (P04150 whole entry): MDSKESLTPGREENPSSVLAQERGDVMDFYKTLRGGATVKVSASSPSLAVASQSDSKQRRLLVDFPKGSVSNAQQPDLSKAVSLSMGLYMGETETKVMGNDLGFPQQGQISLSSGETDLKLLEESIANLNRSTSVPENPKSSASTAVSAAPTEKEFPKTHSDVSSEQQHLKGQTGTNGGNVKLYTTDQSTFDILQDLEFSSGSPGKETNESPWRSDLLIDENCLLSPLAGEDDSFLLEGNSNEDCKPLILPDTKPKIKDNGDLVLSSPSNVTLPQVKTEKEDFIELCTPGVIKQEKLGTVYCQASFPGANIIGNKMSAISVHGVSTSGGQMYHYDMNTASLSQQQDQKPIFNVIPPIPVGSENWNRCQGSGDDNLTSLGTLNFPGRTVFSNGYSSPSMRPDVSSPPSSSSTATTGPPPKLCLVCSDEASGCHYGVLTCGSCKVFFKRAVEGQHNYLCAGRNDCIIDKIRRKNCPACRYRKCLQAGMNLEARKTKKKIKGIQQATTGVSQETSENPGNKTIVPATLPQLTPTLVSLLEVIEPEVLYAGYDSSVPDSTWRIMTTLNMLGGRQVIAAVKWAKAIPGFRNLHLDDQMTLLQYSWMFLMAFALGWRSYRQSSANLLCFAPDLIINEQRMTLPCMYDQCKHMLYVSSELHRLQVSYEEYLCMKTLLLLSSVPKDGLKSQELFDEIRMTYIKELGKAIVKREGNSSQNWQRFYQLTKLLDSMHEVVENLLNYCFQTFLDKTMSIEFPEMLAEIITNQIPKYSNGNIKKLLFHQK
Briefly: Displacement of [3H]-dexamethasone from human glucocorticoid receptor expressed in HEK293 cells by scintillation counting based radioligand competition binding assay. In kind it is cell-based. A general note: Loss of bound radioactivity is the signal in a displacement assay; it reports binding, not function.

Experiment [2] deals with T2, Mineralocorticoid receptor (Homo sapiens, UniProt P08235).
T2 sequence (P08235 whole entry): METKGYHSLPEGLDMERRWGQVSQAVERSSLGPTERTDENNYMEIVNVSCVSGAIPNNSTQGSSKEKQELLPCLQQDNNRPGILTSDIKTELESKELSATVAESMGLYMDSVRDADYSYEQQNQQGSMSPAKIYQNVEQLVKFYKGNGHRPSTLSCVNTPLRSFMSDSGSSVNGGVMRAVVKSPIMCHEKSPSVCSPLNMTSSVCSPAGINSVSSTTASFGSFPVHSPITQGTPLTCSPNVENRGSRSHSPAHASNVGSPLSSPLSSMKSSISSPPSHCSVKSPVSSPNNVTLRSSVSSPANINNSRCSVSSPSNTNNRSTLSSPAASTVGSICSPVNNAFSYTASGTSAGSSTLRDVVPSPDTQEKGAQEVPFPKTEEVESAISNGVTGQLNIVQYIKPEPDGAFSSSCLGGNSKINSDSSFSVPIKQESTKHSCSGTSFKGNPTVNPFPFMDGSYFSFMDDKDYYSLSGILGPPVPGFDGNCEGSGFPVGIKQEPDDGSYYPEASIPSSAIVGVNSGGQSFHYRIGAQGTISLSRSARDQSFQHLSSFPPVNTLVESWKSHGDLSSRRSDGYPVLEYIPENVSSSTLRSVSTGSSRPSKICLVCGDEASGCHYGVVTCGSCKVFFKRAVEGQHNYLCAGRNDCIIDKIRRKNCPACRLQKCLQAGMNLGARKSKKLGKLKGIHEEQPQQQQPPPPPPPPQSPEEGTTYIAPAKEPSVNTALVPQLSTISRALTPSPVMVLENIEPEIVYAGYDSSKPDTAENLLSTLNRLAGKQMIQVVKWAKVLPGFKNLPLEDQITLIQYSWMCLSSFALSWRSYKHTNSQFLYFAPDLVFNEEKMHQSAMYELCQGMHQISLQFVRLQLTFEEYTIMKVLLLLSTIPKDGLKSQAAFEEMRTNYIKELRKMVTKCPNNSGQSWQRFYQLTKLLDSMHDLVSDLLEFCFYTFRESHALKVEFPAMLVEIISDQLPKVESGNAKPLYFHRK
Briefly: biochemical.

The target of experiment [3] is T1, Glucocorticoid receptor. Briefly: Antagonist activity against glucocorticoid receptor (unknown origin) expressed in HEK293 cells by GRE-dependent luciferase reporter gene assay. In kind it is cell-based. A general note: Reporter assays use an easily measured gene product as a stand-in for the process of interest.
The target of experiment [4] is T3, Glucocorticoid receptor (Rattus norvegicus, UniProt P06536).
T3 sequence (P06536 whole entry): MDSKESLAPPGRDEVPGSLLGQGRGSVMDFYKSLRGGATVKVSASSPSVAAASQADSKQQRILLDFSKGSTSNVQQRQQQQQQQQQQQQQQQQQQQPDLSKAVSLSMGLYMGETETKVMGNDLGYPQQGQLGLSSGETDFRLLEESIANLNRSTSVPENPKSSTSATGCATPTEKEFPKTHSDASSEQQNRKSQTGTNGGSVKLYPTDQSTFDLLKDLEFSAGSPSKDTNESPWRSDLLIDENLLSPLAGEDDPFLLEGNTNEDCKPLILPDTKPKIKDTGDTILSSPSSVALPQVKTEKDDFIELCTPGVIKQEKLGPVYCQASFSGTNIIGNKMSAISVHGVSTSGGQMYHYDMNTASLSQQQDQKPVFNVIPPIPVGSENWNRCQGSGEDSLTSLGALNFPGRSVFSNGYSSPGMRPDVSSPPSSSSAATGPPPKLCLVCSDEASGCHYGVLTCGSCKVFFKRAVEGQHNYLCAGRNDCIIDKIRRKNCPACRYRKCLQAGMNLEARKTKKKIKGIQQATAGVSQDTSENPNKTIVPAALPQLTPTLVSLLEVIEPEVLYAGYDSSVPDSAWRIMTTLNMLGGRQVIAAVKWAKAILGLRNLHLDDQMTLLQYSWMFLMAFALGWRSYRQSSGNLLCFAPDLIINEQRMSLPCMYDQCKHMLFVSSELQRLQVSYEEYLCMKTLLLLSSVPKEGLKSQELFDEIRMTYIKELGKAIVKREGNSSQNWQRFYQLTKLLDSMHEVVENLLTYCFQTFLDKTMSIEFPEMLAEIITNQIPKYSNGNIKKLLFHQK
Briefly: Antagonist activity against glucocorticoid receptor in rat H4-IIE cells assessed as inhibition of dexamethasone-induced receptor transactivation pre-incubated for 1 hr before dexamethasone addition and measured 24 hrs post dexamethasone stimulation by tyrosine aminotransferase enzyme assay. It counts as cell-based.

Experiment [5] has as its target T4, Glucocorticoid receptor (Homo sapiens) (UniProt P04150).
T4 sequence (whole entry): T1 sequence (P04150 whole entry)
Briefly: Agonist activity at glucocorticoid receptor (unknown origin) expressed in HEK293 cells by GRE-dependent luciferase reporter gene assay. It counts as cell-based.

For experiment [6], the target named is T5, Glucocorticoid receptor (Rattus norvegicus) (UniProt P06536).
T5 sequence (whole entry): T3 sequence (P06536 whole entry)
Briefly: Agonist activity at glucocorticoid receptor in rat H4-IIE cells assessed as receptor transactivation incubated for 24 hrs by tyrosine aminotransferase enzyme assay. In kind it is cell-based. In outline: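 Rat hepatoma H4IIEC3 cells grown in DMEM with 10% FBS, plated at 100000 cells/well overnight at 37 °C, 5% CO2, then switched to DMEM/F12 with 5% CS-FBS for 24 h. Test compounds at about 0.09 nM–25 μM for 24 h. Lysates given TAT substrate (4.74 mM L-tyrosine, 13.3 mM α-ketoglutarate, pH 7.6) for 2 h at 37 °C, then KOH. A340 read against a standard curve; EC50 from four-parameter logistic fit.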

Usually Ki stands for the equilibrium dissociation constant of an inhibitor or competing ligand from its target. High values mean lower affinity, low ones higher affinity. As to `CS(=O)(=O)Nc1cccc2cc[nH]c12`, the Ki amounted to 50 nM in experiment [1] and 952 nM in experiment [2].
For orientation: IC50 means the point on the concentration scale where inhibition reaches its midpoint. With `CS(=O)(=O)Nc1cccc2c(-c3cccc(Cl)c3)c[nH]c12`, the Ki was 5.04 nM in experiment [1] and 2.1 nM in experiment [2]. Besides, the results for the IC50 in experiment [3] and in experiment [4] were 180 nM and 76 nM, respectively.
As to `COc1cc(NS(C)(=O)=O)c2[nH]c(C)c(-c3cc(F)ccc3OC)c2c1`, the Ki in experiment [1] was determined as 115 nM; in experiment [2], 38.4 nM.
Consider `COc1ccc(F)cc1-c1c(-c2ccccc2)[nH]c2c(NS(C)(=O)=O)cccc12`, for which the Ki in experiment [1] was 53.7 nM; in experiment [2], 3920 nM.
With `COc1ccc(Cl)cc1-c1c[nH]c2c(NS(C)(=O)=O)cccc12`, the Ki in experiment [1] worked out at 5.45 nM; in experiment [2] it was 4470 nM. Also, the IC50 in experiment [3] is 143 nM; in experiment [4] it was 1250 nM. Besides, the outcome in experiment [5] and in experiment [6] was inactive.
In the case of `CS(=O)(=O)Nc1cccc2c(-c3ccc(F)cc3)c[nH]c12`, the Ki in experiment [1] was determined as 94.6 nM; in experiment [2], 225 nM.
As to `COc1cc(F)ccc1-c1c(CN(C)Cc2ccccc2)[nH]c2c(NS(C)(=O)=O)cc(C(C)(C)C)cc12`, the IC50 in experiment [4] worked out at 14.4 nM. Further, in experiment [6], the outcome was inactive. In experiment [2], this compound returned a Ki of 3880 nM.
Take `COc1cc(F)ccc1-c1c(Cc2ccccc2)[nH]c2c(NS(C)(=O)=O)cc(C(C)C)cc12`: the Ki amounted to 0.543 nM in experiment [1] and 4250 nM in experiment [2]. Further, the IC50 in experiment [3] worked out at 7.54 nM; in experiment [4] it was 292 nM. Also, the outcome in experiment [5] and in experiment [6] was inactive.
Compound `COc1cc(F)ccc1-c1c(CN(C)Cc2ccccc2)[nH]c2c(N)cc(F)cc12` gave a Ki in experiment [2] of 2120 nM.
`COc1cc(F)ccc1-c1c(C)[nH]c2c(NS(C)(=O)=O)cc(F)cc12`: the Ki in experiment [1] was 1.32 nM; in experiment [2], 44.7 nM. Moreover, the figures for the IC50 in experiment [3] and in experiment [4] were 22 nM and 63.4 nM, respectively. The result in experiment [5] and in experiment [6] was inactive.
For the compound `COc1cc(NS(C)(=O)=O)c2[nH]c(C)c(-c3ccccc3)c2c1`, the Ki amounted to 39.8 nM in experiment [1] and 3890 nM in experiment [2].
For `COc1ccccc1-c1c[nH]c2c(NS(C)(=O)=O)cccc12`, the Ki in experiment [1] is 3.06 nM. Further, the IC50 came out at 235 nM in experiment [3] and 1180 nM in experiment [4].
For `COc1cc(F)ccc1-c1c(CN(C)Cc2ccccc2)[nH]c2c(NS(C)(=O)=O)cc(C(C)C)cc12`, the Ki in experiment [1] is 1.22 nM; in experiment [2] it was 1580 nM. The figures for the IC50 in experiment [3] and in experiment [4] were 2.76 nM and 10.6 nM, respectively. The result in experiment [5] and in experiment [6] was inactive.

For the origin of these results see ChEMBL document CHEMBL3603837, “Indole Glucocorticoid Receptor Antagonists Active in a Model of Dyslipidemia Act via a Unique Association with an Agonist Binding Site” (J Med Chem, 2015).
